Experimental data published in PubChem BioAssay AID488885 (Broad Institute, 2010).
Inconclusive results are not listed. Active and inactive are the calls of the source.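 How the source made its calls: active means compounds raising caspase signal whose fitted half-max concentration is within ten times the top valid dose; inconclusive means flat curve with moderate caspase rise, or unreliable fit; inactive means flat near zero, too weak, or opposite direction.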

Test system: HMC1-8 (Mcl1-dependent) caspase activation, CaspaseGlo luminescence, 4 h
Test: apoptosis induction, Mcl1-reliant cancer line – cell-based, HMC1-8 Mcl1-dependent, CaspaseGlo luminescence, dry powder, selectivity assay for A1 inhibitor project, dose response (AID 488885)
Conditions: not given
Outline: (§1)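 Test system: HMC 1-8, a low-A1-expressing human cancer cell line / Quantity: 2500 cells/well / Medium: RPMI-1640, 10% FBS / Schedule: 4 h compound at 37 °C, 1 h reagent at room temperature / Measured by: luminescence with CaspaseGlo reagent / Measure: caspase activation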

SMILES | AC50 [µM]
CC(C)(C)n1nc(-c2ccc(Cl)cc2)c2c(N)ncnc21 | 44.9

Test system: not listed separately
Test: as above
Conditions: HMC1-8 (Mcl1-dependent) caspase activation, CaspaseGlo luminescence, 4 h; at 150 µM (top of the series)
Outline: as §1

SMILES | caspase activation
C=C1[C@@H](C)[C@H]2[C@H](Cc3ccccc3)NC(=O)[C@]23[C@H](OC(C)=O)/C=C/[C@](C)(O)C(=O)[C@@H](C)C/C=C/[C@H]3[C@@H]1O | -0.0184% (inactive)
C=C1[C@@H](C)[C@H]2[C@H](Cc3ccccc3)NC(=O)[C@]23OC(=O)/C=C\[C@H](O)CCC[C@@H](C)C/C=C/[C@H]3[C@@H]1O | 4.5% (inactive)
C/C1=C/C(=O)O[C@@H]2C[C@@H](CC[C@H](C)/C=C\CC1)O[C@@](O)(C1CSC(=O)N1)C2 (stereo not given in full) | 3.84% (inactive)
COc1cc(/C=C(/C#N)c2nc3ccccc3[nH]2)ccc1OCC(=O)Nc1ccccc1C(C)C | 13.5% (inactive)
Cc1ccc(Sc2c([N+](=O)[O-])c(=O)n(C)c3ccccc23)cc1 | -9.5% (inactive)
CC(=O)OC(C)(C)/C=C/C(=O)[C@](C)(O)C1[C@H](O)C[C@@]2(C)C3CC=C4C(C[C@H](O)C(=O)C4(C)C)[C@]3(C)C(=O)C[C@]12C (stereo not given in full) | 17.2% (inactive)
O=C(CCl)N=c1sccn1Cc1ccccc1Cl | -18.4% (inactive)
Cn1c(=NC(=O)CCl)sc2ccccc21 | -4.38% (inactive)
O=C(Oc1cccc(/C=N/Nc2nc(Nc3ccccc3)nc(N3CCOCC3)n2)c1)c1ccco1 | 3.81% (inactive)
